Data as given in the RNAGym collection of RNA variant scans (doi:10.1126/science.aae0568).
This sample holds only a part of the variants without activity.

B1: tRNA (parent)
chain: GUUCCGUUGGCGUAAUGGUAACGCGUCUCCCUCCUAAGGAGAAGACUGCGGGUUCGAGUCCCGUACGGAACG

Variants of: B1
Test: yeast fitness relative to wild type (ratio to wild type); higher = fitter; tRNA-Arg(CCU), competitive growth, 37 C, YPD
Procedure, shortened: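 Variants of the tRNA-Arg(CCU) gene, chemically synthesised with a 3% per-site mutation rate at 69 sites, were placed at the native genomic locus in Saccharomyces cerevisiae. The pooled strains were competed in YPD at 37°C for 24 hours in six parallel replicates. Gene amplicons from the start population and from each end population were read by 100-nucleotide paired-end sequencing. Darwinian fitness relative to wild type came from changes in genotype frequencies; genotypes needed ≥ 100 starting reads, and estimates < 0.5 were set to 0.5.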
C24U G56C gave a yeast fitness of 0.792. G25A C66U showed a yeast fitness of 0.902. G25A C66A gave a yeast fitness of 0.631. For G25A U26A C55G G68C A69G, the yeast fitness was ≤ 0.5. With G25A G41C the yeast fitness was 0.974. With G25C A40C the yeast fitness was 0.848. G25C A40G showed a yeast fitness of 0.645. G25A C31U A70C showed a yeast fitness of 0.731. For G25A G50A C55A C66A, the yeast fitness was ≤ 0.5. For C24U U35C C55G A70U, the yeast fitness was 0.569. G25A C31A C62U showed a yeast fitness of 0.586. In the case of C24U C61G C66U A69U, the yeast fitness is reported as 0.539. With G25A C60A C61A G63A the yeast fitness was 0.75. Variant C24U U35C A70U has a yeast fitness of 0.541. With C24U U53C C60G the yeast fitness was ≤ 0.5. With G25A A43U U54A the yeast fitness was 0.565. Work on G25A G67C yielded a yeast fitness of 0.992. Variant G25A C29U A45U has a yeast fitness of 0.69. For G25A C27G C46G C61A, the yeast fitness was ≤ 0.5. Work on G25A C30U U54A yielded a yeast fitness of 0.533. Work on C24U G63U yielded a yeast fitness of 0.627. Work on G25A U26C A36G yielded a yeast fitness of 1.07. With G25A A43C C66A the yeast fitness was 0.581. G25A A37C C62U showed a yeast fitness of 0.924. Work on C24U U26C G68A yielded a yeast fitness of 0.566. In the case of G25A U59C, the yeast fitness is reported as 0.775. With C24U U59A C62A the yeast fitness was ≤ 0.5. G25A C49U gave a yeast fitness of 0.991. G25A G68C showed a yeast fitness of 0.938. C24U U59A C66U gave a yeast fitness of 0.565. In the case of C24U U32A C33G, the yeast fitness is reported as ≤ 0.5. For C24U U47C U59C, the yeast fitness was 0.684. In the case of G25C A42G A45C U47C C62U, the yeast fitness is reported as ≤ 0.5. In the case of G25A G41A A43U, the yeast fitness is reported as ≤ 0.5. Work on G25A A40U C61U yielded a yeast fitness of 0.669. With C24U G48A U64A the yeast fitness was ≤ 0.5. G25A G52A C66U gave a yeast fitness of 0.637. G25A A45U A69U gave a yeast fitness of 0.806. For G25C C27A G51A, the yeast fitness was 0.549. With G25A C34U A43U G56A the yeast fitness was ≤ 0.5. C24U G48C C62A gave a yeast fitness of 0.579. G25A G51A showed a yeast fitness of 0.861. In the case of C24U G38C C62G, the yeast fitness is reported as 0.623. Work on C24U U59A C62A A69C yielded a yeast fitness of 0.552. In the case of C24U G51C C55U, the yeast fitness is reported as ≤ 0.5. For C24U U26G U35A C62A, the yeast fitness was ≤ 0.5. In the case of G25A G48C C49G, the yeast fitness is reported as ≤ 0.5. With G25A G58C C66U the yeast fitness was 0.778. With C24U U47A C66U the yeast fitness was ≤ 0.5. With G25A U32A C49U U53A the yeast fitness was ≤ 0.5. With G25A C29U C49U C61A the yeast fitness was ≤ 0.5. With G25A G52A A57G G67A the yeast fitness was ≤ 0.5. G25A A40U A42C A45U U47C A65G showed a yeast fitness of 0.664. Work on C24U U64G yielded a yeast fitness of 0.691. C24U U64C gave a yeast fitness of 0.925. Variant C24U U64A has a yeast fitness of 0.822. With C24U U26G C30U G39C the yeast fitness was ≤ 0.5. In the case of G25A G51C C66U, the yeast fitness is reported as ≤ 0.5. Variant G25A C49U A65U has a yeast fitness of 0.849. With G25A G41A C46A A69C the yeast fitness was 0.935. Work on G25C A40C C55U yielded a yeast fitness of 0.708. For G25A C55G, the yeast fitness was 0.681. For G25A C31U A37C G68U, the yeast fitness was ≤ 0.5. In the case of G25C A43U C61G G67C, the yeast fitness is reported as ≤ 0.5. In the case of G25A C62G, the yeast fitness is reported as 0.855. G25A C62U showed a yeast fitness of 0.931. G25A C62A showed a yeast fitness of 0.843. For G25A U26C C29G A45G, the yeast fitness was ≤ 0.5. G25A C31G A70G gave a yeast fitness of 0.642. For G25A A37U G56A C66U, the yeast fitness was ≤ 0.5. With G25A C31U A42G C62U A69C the yeast fitness was ≤ 0.5. Work on G25A C33A A40G yielded a yeast fitness of 0.544. G25A U64A showed a yeast fitness of 0.901. G25A U64C showed a yeast fitness of 0.902. G25A U28G gave a yeast fitness of 0.762. For G25C A42G C55U, the yeast fitness was ≤ 0.5. With C24U U35A A69U the yeast fitness was 0.513. For C24U G58A C62U G63A, the yeast fitness was ≤ 0.5. C24U U26A U28G U54G gave a yeast fitness of 0.545. With G25A C34U A36U C60U the yeast fitness was ≤ 0.5. Work on C24U G48A C62G A69U yielded a yeast fitness of 0.606. Work on G25A C61U yielded a yeast fitness of 0.971. For G25A C61G, the yeast fitness was 0.679. Work on G25A C61A yielded a yeast fitness of 0.595. In the case of G25A A42U A43C G44A C49A C55G, the yeast fitness is reported as ≤ 0.5. Work on G25A C30A G38A A43G C46U A57U yielded a yeast fitness of 0.614. Variant G25A has a yeast fitness of 0.984. Variant G25C has a yeast fitness of 1. G25A C30G A57G gave a yeast fitness of 0.582. For C24U U28G C33G C34U A36G A40G, the yeast fitness was 0.596. With G25A C34G U54A A65U the yeast fitness was ≤ 0.5. With C24U U26G C61G the yeast fitness was ≤ 0.5. For G25A G48A C62G A69U, the yeast fitness was 0.749. For C24U G58A A65C, the yeast fitness was 0.707. For G25A C31U C55G C61U C62A, the yeast fitness was 0.598. C24U G44A C55G G56A A57U gave a yeast fitness of 0.79. G25A C46A G52C gave a yeast fitness of 0.615. In the case of G25A C55U U59C A65C, the yeast fitness is reported as ≤ 0.5. With G25A C31A G51C C55G A57U C66U the yeast fitness was ≤ 0.5. In the case of G25C A36G G48A C60A, the yeast fitness is reported as ≤ 0.5. Variant C24U U26A has a yeast fitness of 0.938. Variant C24U U26C has a yeast fitness of 0.986. Variant C24U U26G has a yeast fitness of 0.987. C24U U47C showed a yeast fitness of 0.997. With C24U G68A the yeast fitness was 0.697. In the case of C24U G25C C61A, the yeast fitness is reported as ≤ 0.5. For G25A C49U A65G A70C, the yeast fitness was ≤ 0.5. With C24U U47A C61A the yeast fitness was ≤ 0.5. With G25A C34A U47C the yeast fitness was ≤ 0.5. Variant G25C A43C has a yeast fitness of 1.03. Work on C24U U35A A40G yielded a yeast fitness of 0.576. Work on C24U U28C G52C C60G yielded a yeast fitness of 0.524. Work on C24U U26A G68A yielded a yeast fitness of 0.604. G25A U32C G41A G56A showed a yeast fitness of 0.553. G25A C34A A65U showed a yeast fitness of 0.616. Variant G25A C49U U64C has a yeast fitness of 0.782. Variant C24U C61U A70C has a yeast fitness of 0.714. Variant G25A C33G A42G G50A has a yeast fitness of 0.596. In the case of C24U U32A C33G C60U A69G, the yeast fitness is reported as ≤ 0.5. In the case of G25A C29U C31G, the yeast fitness is reported as ≤ 0.5. With G25A C29U C31U the yeast fitness was 0.57. C24U G48U showed a yeast fitness of 0.783. For G25A C27G C60A A70U, the yeast fitness was ≤ 0.5. C24U G51A gave a yeast fitness of 0.675. G25A G48A A70C gave a yeast fitness of 1.13. Variant G25A G50A A69C has a yeast fitness of 0.676. For C24U C62A, the yeast fitness was 0.684. For G25A G41C U54G C61U, the yeast fitness was ≤ 0.5. In the case of G25C C27G C62U, the yeast fitness is reported as 0.597. In the case of G25C A70G, the yeast fitness is reported as 0.873. With G25C A70C the yeast fitness was 1.05. Work on G25C A70U yielded a yeast fitness of 0.867. G25A C46G gave a yeast fitness of 0.99. In the case of G25A C46U, the yeast fitness is reported as 0.938. For G25A U26A C31U G38A A42G A43U G48C G68C, the yeast fitness was ≤ 0.5. For G25A G48C G52C C55U, the yeast fitness was ≤ 0.5. Work on G25A G63A yielded a yeast fitness of 0.949. With G25A G63C the yeast fitness was 0.737. Work on C24U U26G G41A A57U yielded a yeast fitness of 0.641. With G25A C49U C55U A57C the yeast fitness was ≤ 0.5. Variant C24U U26C C49U has a yeast fitness of 0.692. Work on C24U G52A yielded a yeast fitness of 0.871. In the case of C24U U35A, the yeast fitness is reported as 0.806. C24U G39C C61U gave a yeast fitness of 0.549. C24U U35C G38C gave a yeast fitness of 0.677. In the case of C24U C66U A69C, the yeast fitness is reported as 0.568. G25A C30U gave a yeast fitness of 1. G25C A42G gave a yeast fitness of 0.911. C24U G41A gave a yeast fitness of 0.926. For G25C A37G A40C C61G, the yeast fitness was ≤ 0.5. With G25A U35C A43G C55U the yeast fitness was ≤ 0.5. Variant G25A C31U G38C has a yeast fitness of 0.881. In the case of G25A U35A G52A U59C C66A G67A, the yeast fitness is reported as ≤ 0.5. G25C A40U C49U showed a yeast fitness of 0.66. With G25A C46U A57U the yeast fitness was 0.965. For G25A C33U C62A A70C, the yeast fitness was ≤ 0.5. For C24U U35G A42G G51A, the yeast fitness was ≤ 0.5. In the case of C24U G56C A57G, the yeast fitness is reported as ≤ 0.5. G25A G41C C66U gave a yeast fitness of 0.755. G25A C34G gave a yeast fitness of 0.726. In the case of C24U C66G G68C, the yeast fitness is reported as ≤ 0.5. For G25A A40C A70U, the yeast fitness was 0.625. For G25A C62A A70U, the yeast fitness was 0.678. For G25A C31U G38C A65C G68A A69U, the yeast fitness was ≤ 0.5. Variant C24U G41C C49A has a yeast fitness of 0.778. For G25A C27G G67C, the yeast fitness was ≤ 0.5. G25A C29A showed a yeast fitness of 0.609.
